Experimental data reported in ChEMBL document CHEMBL5303300, “EUbOPEN Chemogenomics Library - Multiplex” (2023).
“And” between values parts separate entries of the source, which are not always exact repeats. Equal entries are not always repeated.

System: U2OS
Experiment: Multiplex assay against U2OS
Type: toxicity, cell-based
Details: human, number of replicates 2
Method in brief: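 On a CQ1 microscope at 37°C and 5% CO2, live cells were imaged after compound addition. They had been stained at seeding with Hoechst33342, BioTracker Green Microtubule Cytoskeleton Dye, MitoTracker Red and Annexin V Alexa Fluor 680. CellPathfinder machine-learning gating assigned cells to Hoechst high-intensity objects or normal cells, normal cells to healthy, pyknosed or fragmented nuclei, and pyknosed cells to mitotic or apoptotic. Tubulin, mitochondrial-mass and membrane-permeability phenotypes are per cents of healthy-nucleus cells.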

[1] = 12 h, 1 µM, compound concentration 1 uM
[2] = 12 h, 10 µM, compound concentration 10 uM
[3] = 24 h, 1 µM, compound concentration 1 uM
[4] = 24 h, 10 µM, compound concentration 10 uM
[5] = 48 h, 1 µM, compound concentration 1 uM
[6] = 48 h, 10 µM, compound concentration 10 uM

Cl.Clc1ccc2nsnc2c1NC1=NCCN1 [TIZANIDINE HYDROCHLORIDE]
Population Apoptotic (%) [1]: 50% and 55% | Population Fragmented Nuclei (%) [1]: 14% and 4% | Population Healthy Nuclei (%) [1]: 75% and 86% | Population Hoechst High Intensity Objects (%) [1]: 0% | Population Membrane Permeable-Phenotype (%) [1]: 0% and 1% | Population Mitochondria Different-Phenotype (%) [1]: 3% and 0% | Population Mitotic Cells (%) [1]: 50% and 44% | Population Normal (%) [1]: 100% | Population Pyknosed Nuclei (%) [1]: 9% | Population Tubulin-Different-Phenotype (%) [1]: 100% and 96% | Population Fragmented Nuclei (%) [2]: 7% and 4% | Population Healthy Nuclei (%) [2]: 89% and 87% | Population Hoechst High Intensity Objects (%) [2]: 0% | Population Membrane Permeable-Phenotype (%) [2]: 2% and 0% | Population Mitochondria Different-Phenotype (%) [2]: 0% | Population Normal (%) [2]: 100% | Population Pyknosed Nuclei (%) [2]: 2% and 8% | Population Tubulin-Different-Phenotype (%) [2]: 68% and 97% | Population Apoptotic (%) [3]: 100% and 58% | Population Fragmented Nuclei (%) [3]: 8% and 3% | Population Healthy Nuclei (%) [3]: 85% and 89% | Population Hoechst High Intensity Objects (%) [3]: 1% and 0% | Population Membrane Permeable-Phenotype (%) [3]: 1% | Population Mitochondria Different-Phenotype (%) [3]: 0% and 1% | Population Normal (%) [3]: 98% and 100% | Population Pyknosed Nuclei (%) [3]: 6% and 7% | Population Tubulin-Different-Phenotype (%) [3]: 100% and 95% | Population Fragmented Nuclei (%) [4]: 10% and 2% | Population Healthy Nuclei (%) [4]: 89% and 92% | Population Hoechst High Intensity Objects (%) [4]: 0% | Population Membrane Permeable-Phenotype (%) [4]: 0% and 1% | Population Mitochondria Different-Phenotype (%) [4]: 0% | Population Normal (%) [4]: 100% | Population Pyknosed Nuclei (%) [4]: 0% and 5% | Population Tubulin-Different-Phenotype (%) [4]: 77% and 96% | Population Apoptotic (%) [5]: 40% | Population Fragmented Nuclei (%) [5]: 11% | Population Healthy Nuclei (%) [5]: 78% | Population Hoechst High Intensity Objects (%) [5]: 1% | Population Membrane Permeable-Phenotype (%) [5]: 3% | Population Mitochondria Different-Phenotype (%) [5]: 0% | Population Mitotic Cells (%) [5]: 60% | Population Normal (%) [5]: 98% | Population Pyknosed Nuclei (%) [5]: 10% | Population Tubulin-Different-Phenotype (%) [5]: 97% | Total Cell Count [5]: 99 | Population Apoptotic (%) [6]: 88% and 38% | Population Fragmented Nuclei (%) [6]: 4% and 2% | Population Healthy Nuclei (%) [6]: 84% and 92% | Population Hoechst High Intensity Objects (%) [6]: 0% | Population Membrane Permeable-Phenotype (%) [6]: 2% and 0% | Population Mitochondria Different-Phenotype (%) [6]: 0% | Population Normal (%) [6]: 100% | Population Pyknosed Nuclei (%) [6]: 10% and 4% | Population Tubulin-Different-Phenotype (%) [6]: 72% and 99%

Cc1cn(CCN2CCN(c3ccccc3-c3cc(C#N)cc(C(=O)NCCCN4CCCC4)c3)CC2)c2ccccc12
Population Apoptotic (%) [1]: 100% and 75% | Population Healthy Nuclei (%) [1]: 73% and 79% | Population Hoechst High Intensity Objects (%) [1]: 0% | Population Membrane Permeable-Phenotype (%) [1]: 8% and 10% | Population Mitochondria Different-Phenotype (%) [1]: 25% and 38% | Population Mitotic Cells (%) [1]: 0% and 25% | Population Normal (%) [1]: 100% | Population Pyknosed Nuclei (%) [1]: 10% and 16% | Population Tubulin-Different-Phenotype (%) [1]: 38% and 27% | Population Apoptotic (%) [2]: 100% and 82% | Population Fragmented Nuclei (%) [2]: 37% and 13% | Population Healthy Nuclei (%) [2]: 37% and 53% | Population Hoechst High Intensity Objects (%) [2]: 0% | Population Membrane Permeable-Phenotype (%) [2]: 33% and 41% | Population Mitochondria Different-Phenotype (%) [2]: 62% and 56% | Population Mitotic Cells (%) [2]: 0% and 17% | Population Normal (%) [2]: 100% | Population Pyknosed Nuclei (%) [2]: 25% and 33% | Population Tubulin-Different-Phenotype (%) [2]: 91% | Total Cell Count [2]: 64 and 135 | Population Apoptotic (%) [3]: 73% and 87% | Population Healthy Nuclei (%) [3]: 54% and 85% | Population Hoechst High Intensity Objects (%) [3]: 0% | Population Membrane Permeable-Phenotype (%) [3]: 8% and 7% | Population Mitochondria Different-Phenotype (%) [3]: 23% and 47% | Population Mitotic Cells (%) [3]: 26% and 12% | Population Normal (%) [3]: 100% | Population Pyknosed Nuclei (%) [3]: 24% and 12% | Population Tubulin-Different-Phenotype (%) [3]: 29% and 24% | Population Apoptotic (%) [4]: 90% and 88% | Population Fragmented Nuclei (%) [4]: 18% and 32% | Population Healthy Nuclei (%) [4]: 42% and 24% | Population Hoechst High Intensity Objects (%) [4]: 0% and 1% | Population Membrane Permeable-Phenotype (%) [4]: 65% and 35% | Population Mitochondria Different-Phenotype (%) [4]: 47% and 78% | Population Mitotic Cells (%) [4]: 9% and 12% | Population Normal (%) [4]: 99% and 98% | Population Pyknosed Nuclei (%) [4]: 39% and 43% | Population Tubulin-Different-Phenotype (%) [4]: 94% and 92% | Total Cell Count [4]: 162 and 59 | Population Apoptotic (%) [5]: 88% and 81% | Population Healthy Nuclei (%) [5]: 60% and 81% | Population Hoechst High Intensity Objects (%) [5]: 0% | Population Mitochondria Different-Phenotype (%) [5]: 11% and 26% | Population Mitotic Cells (%) [5]: 11% and 18% | Population Normal (%) [5]: 100% | Population Pyknosed Nuclei (%) [5]: 22% and 14% | Population Tubulin-Different-Phenotype (%) [5]: 24% and 31% | Population Apoptotic (%) [6]: 100% and 92% | Population Fragmented Nuclei (%) [6]: 17% and 50% | Population Hoechst High Intensity Objects (%) [6]: 0% and 1% | Population Membrane Permeable-Phenotype (%) [6]: 74% and 40% | Population Mitochondria Different-Phenotype (%) [6]: 48% and 20% | Population Mitotic Cells (%) [6]: 0% and 7% | Population Normal (%) [6]: 100% and 98% | Population Pyknosed Nuclei (%) [6]: 38% and 41% | Population Tubulin-Different-Phenotype (%) [6]: 94% and 80% | Total Cell Count [6]: 168 and 63
